According to ChEMBL document CHEMBL2169794, “Induction of apoptosis by 3-amino-6-(3-aminopropyl)-5,6-dihydro-5,11-dioxo-11H-indeno[1,2-c]isoquinoline via modulation of MAPKs (p38 and c-Jun N-terminal kinase) and c-Myc in HL-60 human leukemia cells” (J Nat Prod, 2012):
Active and inactive are the calls of the source. The calls are words filed in the database; no cut-off is given here.

Assays:
HL-60 [1] = experiment: Induction of apoptosis in human HL60 cells assessed as early apoptotic cells level at 2 uM incubated for 24 hrs by annexinV/7-AAD double staining based flow cytometry (reference value: 3.68%); assay type: functional
HL-60 [2] = experiment: Induction of apoptosis in human HL60 cells assessed as viable cells level at 2 uM incubated for 24 hrs by annexinV/7-AAD double staining based flow cytometry (reference value: 92.44%); assay type: functional
HL-60 [3] = experiment: Induction of apoptosis in human HL60 cells assessed as viable cells level at 1 uM incubated for 24 hrs by annexinV/7-AAD double staining based flow cytometry (reference value: 92.44%); assay type: functional
HL-60 [4] = experiment: Cell cycle arrest in human HL60 cells assessed as accumulation at subG0/G1 phase at 1 uM by NIM-DAPI staining based flow cytometry (reference value: 2.8 +/- 0.8%); assay type: functional
HL-60 [5] = experiment: Cell cycle arrest in human HL60 cells assessed as accumulation at subG0/G1 phase at 0.5 uM by NIM-DAPI staining based flow cytometry (reference value: 2.8 +/- 0.8%); assay type: functional
HL-60 [6] = experiment: Cell cycle arrest in human HL60 cells assessed as accumulation at subG0/G1 phase at 0.25 uM by NIM-DAPI staining based flow cytometry (reference value: 2.8 +/- 0.8%); assay type: functional
HL-60 [7] = experiment: Cell cycle arrest in human HL60 cells assessed as accumulation at subG0/G1 phase at 0.125 uM by NIM-DAPI staining based flow cytometry (reference value: 2.8 +/- 0.8%); assay type: functional
HL-60 [8] = experiment: Cell cycle arrest in human HL60 cells assessed as accumulation at subG0/G1 phase at 0.0625 uM by NIM-DAPI staining based flow cytometry (reference value: 2.8 +/- 0.8%); assay type: functional
HL-60 [9] = experiment: Cell cycle arrest in human HL60 cells assessed as accumulation at G2/M phase at 0.5 uM by NIM-DAPI staining based flow cytometry (reference value: 13.2 +/- 2.8%); assay type: functional
HL-60 [10] = experiment: Cell cycle arrest in human HL60 cells assessed as accumulation at G2/M phase at 0.25 uM by NIM-DAPI staining based flow cytometry (reference value: 13.2 +/- 2.8%); assay type: functional
HL-60 [11] = experiment: Cell cycle arrest in human HL60 cells assessed as accumulation at G2/M phase at 0.125 uM by NIM-DAPI staining based flow cytometry (reference value: 13.2 +/- 2.8%); assay type: functional
HL-60 [12] = experiment: Antiproliferative activity against human HL60 cells after 96 hrs by MTT assay; assay type: functional, cell-based; conditions: HL-60, 96 h
Method in brief: (§1)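 HL-60 cells seeded at 2×10^4 per well, treated after 24 h with serial dilutions (0.0625-1 µM) for 24, 48, 72 or 96 h; DMSO 0.1% vehicle control. MTT added (final 500 µg/mL) for 4 h, formazan dissolved in DMSO, OD at 540 nm. Inhibition calculated relative to vehicle control after subtracting time-zero reading; IC50 by curve fitting; n = 6 per group.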

HL-60 [13] = experiment: Antiproliferative activity against human HL60 cells after 72 hrs by MTT assay; assay type: functional, cell-based; conditions: HL-60, 72 h; method in brief: as §1
HL-60 [14] = experiment: Antiproliferative activity against human HL60 cells after 48 hrs by MTT assay; assay type: functional, cell-based; conditions: HL-60, 48 h; method in brief: as §1
HL-60 [15] = experiment: Reduction in mitochondrial transmembrane electric potential in human HL60 cells 1 uM incubated for 96 hrs by DiOC6(3) dye staining based flow cytometry; assay type: functional, cell-based
Method in brief: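 HL-60 cells given DMSO vehicle or 1 µM test agent for 96 h, then loaded with 100 nM DiOC6(3) for 30 min at 37 °C. After washing and resuspension in PBS, the cells were read at once by flow cytometry in FL-1.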

HL-60 [16] = experiment: Antiproliferative activity against human HL60 cells after 24 hrs by MTT assay; assay type: functional, cell-based; conditions: HL-60, 24 h; method in brief: as §1
HL-60 [17] = experiment: Cell cycle arrest in human HL60 cells assessed as accumulation at G2/M phase at 0.0625 uM by NIM-DAPI staining based flow cytometry (reference value: 13.2 +/- 2.8%); assay type: functional
HL-60 [18] = experiment: Induction of apoptosis assessed as increase in caspase 3/7 enzyme activity in human HL60 cells at 1 uM incubated for 24 to 72 hrs by luminometry relative to untreated control; assay type: functional
Method in brief: (§2)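 HL-60 cells treated with serial dilutions in 96-well plates for 24, 48 and 72 h. Luminogenic caspase-3/7, caspase-8 or caspase-9 substrate reagent added for 3 h at room temperature, then luminescence read. Results are expressed as fold over DMSO vehicle control.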

HL-60 [19] = experiment: Down regulation of c-Myc protein expression in human HL60 cells at 1 uM after 2 hrs by Western blot method; assay type: functional, cell-based
Method in brief: (§3)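 HL-60 cells exposed to 1 µM test agent for the indicated times, then lysed. 15 µg protein run on 12% SDS-PAGE, blotted to PVDF, probed overnight at 4 °C with antibodies to phospho- or total ERK1/2, p38 (Thr180/Tyr182), SAPK/JNK (Thr183/Tyr185) or c-Myc. HRP secondary, chemiluminescent read-out.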

[20] = target: MAP kinase p38 (Homo sapiens) (UniProt O15264+Q15759+Q16539+P53778); experiment: Induction of p38 MAPK phosphorylation in human HL60 cells at 1 uM incubated for 1 to 24 hrs by Western blot method; assay type: cell-based; conditions: HL-60; method in brief: as §3
[21] = target: c-Jun N-terminal kinase, JNK (Homo sapiens) (UniProt P45983+P53779+P45984); experiment: Induction of JNK phosphorylation in human HL60 cells at 1 uM incubated for 1 to 24 hrs by Western blot method; assay type: cell-based; conditions: HL-60; method in brief: as §3
HL-60 [22] = experiment: Effect on total p38MAPK protein expression in human HL60 cells at 1 uM incubated for 1 to 24 hrs by Western blot method; assay type: functional, cell-based; method in brief: as §3
HL-60 [23] = experiment: Effect on total SAPK/JNK protein expression in human HL60 cells at 1 uM incubated for 1 to 24 hrs by Western blot method; assay type: functional, cell-based; method in brief: as §3
HL-60 [24] = experiment: Effect on total ERK1/2 protein expression in human HL60 cells at 1 uM incubated for 1 to 24 hrs by Western blot method; assay type: functional, cell-based; method in brief: as §3
HL-60 [25] = experiment: Induction of apoptosis assessed as increase in caspase 8 enzyme activity in human HL60 cells at 1 uM incubated for 24 to 72 hrs by luminometry relative to untreated control; assay type: functional, cell-based; method in brief: as §2
HL-60 [26] = experiment: Induction of apoptosis assessed as increase in caspase 9 enzyme activity in human HL60 cells at 1 uM incubated for 24 to 72 hrs by luminometry relative to untreated control; assay type: functional; method in brief: as §2
HL-60 [27] = experiment: Induction of cleaved caspase 7 expression in human HL60 cells at 0.25 to 2 uM incubated for 24 hrs by Western blotting method; assay type: functional, cell-based
Method in brief: (§4)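 HL-60 cells exposed for 24 h to the stated concentrations and lysed; protein measured by Bradford. Lysate (15 µg) run on 12% SDS-PAGE and transferred to PVDF. Blocked in 5% milk/TBST for 1 h, primary antibody overnight at 4 °C, HRP secondary for 2 h at room temperature, chemiluminescent detection.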

HL-60 [28] = experiment: Induction of cleaved caspase 3 expression in human HL60 cells at 0.25 to 2 uM incubated for 24 hrs by Western blotting method; assay type: functional, cell-based; method in brief: as §4
HL-60 [29] = experiment: Induction of PARP cleavage in human HL60 cells 2 uM incubated for 24 hrs by Western blot method; assay type: functional, cell-based; method in brief: as §4
HL-60 [30] = experiment: Induction of PARP cleavage in human HL60 cells 1 uM incubated for 24 hrs by Western blot method; assay type: functional, cell-based; method in brief: as §4
HL-60 [31] = experiment: Induction of apoptosis in human HL60 cells assessed as necrotic cells level at 2 uM incubated for 24 hrs by annexinV/7-AAD double staining based flow cytometry (reference value: 3.45%); assay type: functional
HL-60 [32] = experiment: Induction of apoptosis in human HL60 cells assessed as necrotic cells level at 1 uM incubated for 24 hrs by annexinV/7-AAD double staining based flow cytometry (reference value: 3.45%); assay type: functional
HL-60 [33] = experiment: Induction of apoptosis in human HL60 cells assessed as late apoptotic cells level at 2 uM incubated for 24 hrs by annexinV/7-AAD double staining based flow cytometry (reference value: 0.43%); assay type: functional
HL-60 [34] = experiment: Induction of apoptosis in human HL60 cells assessed as late apoptotic cells level at 1 uM incubated for 24 hrs by annexinV/7-AAD double staining based flow cytometry (reference value: 0.43%); assay type: functional
HL-60 [35] = experiment: Induction of apoptosis in human HL60 cells assessed as early apoptotic cells level at 1 uM incubated for 24 hrs by annexinV/7-AAD double staining based flow cytometry (reference value: 3.68%); assay type: functional

Cl.Cl.NCCCn1c2c(c3ccc(N)cc3c1=O)C(=O)c1ccccc1-2
Activity (HL-60 [1]): 51.56%
Activity (HL-60 [2]): 37.6%
Activity (HL-60 [3]): 57.62%
Activity (HL-60 [4]): 26.5%
Activity (HL-60 [5]): 11.1%
Activity (HL-60 [6]): 6.1%
Activity (HL-60 [7]): 6%
Activity (HL-60 [8]): 4.6%
Activity (HL-60 [9]): 27.6%
Activity (HL-60 [10]): 45%
Activity (HL-60 [11]): 39.6%
IC50 (HL-60 [12]): 86 nM
IC50 (HL-60 [13]): 150 nM
IC50 (HL-60 [14]): 350 nM
Activity (HL-60 [15]): Active
IC50 (HL-60 [16]): 800 nM
Activity (HL-60 [17]): 22%
fold change (FC) (HL-60 [18]): 12.6
Activity (HL-60 [19]): Active
Activity [20]: Active
Activity [21]: Active
Activity (HL-60 [22]): inactive
Activity (HL-60 [23]): inactive
Activity (HL-60 [24]): inactive
Activity (HL-60 [25]): inactive
fold change (FC) (HL-60 [26]): 7.8
Activity (HL-60 [27]): Active
Activity (HL-60 [28]): Active
Activity (HL-60 [29]): Active
Activity (HL-60 [30]): Active
Activity (HL-60 [31]): 4.57%
Activity (HL-60 [32]): 2.99%
Activity (HL-60 [33]): 6.27%
Activity (HL-60 [34]): 5.21%
Activity (HL-60 [35]): 34.18%
